In data set [1] the test system is Mus musculus. Put plainly: Neurotoxicity in CD1 albino mouse assessed as acute motor impairment at 300 mg/kg, ip measured after 0.5 hrs by rotarod test. Conditions: in vivo. The class given is toxicity, organism-based. The gist of the method: (§1)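 Male CD-1 mice given 30, 100 or 300 mg/kg ip in 0.5% methylcellulose, tested at 0.5 and 4 h. Motor impairment was scored as failure to keep balance for at least 1 min on a rod rotating at 10 rpm. Minimum dose causing impairment reported.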
(Falling from the rotarod earlier than controls is read as motor impairment.)

For data set [2], the system named is Mus musculus. Kind of data set: Neurotoxicity in CD1 albino mouse assessed as acute motor impairment at 300 mg/kg, ip after 4 hrs by rotarod test. Conditions: in vivo. The data set is classed as toxicity, organism-based. The gist of the method:
as §1

For data set [3], the system named is Mus musculus. Kind of data set: Anticonvulsant activity in CD1 mouse assessed as protection against 32 mA-current- for 3 secs induced seizure at 100 mg/kg, ip after 0.5 hrs by 6Hz psychomotor seizure test. The data set is classed as functional. The gist of the method:
(§2)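 Male CD-1 mice given 100 mg/kg ip in 0.5% methylcellulose, four per time point. Corneal stimulation at 32 mA, 0.2 ms monopolar rectangular pulses at 6 Hz for 3 s, from a constant-current device. A mouse was protected if it resumed normal exploratory behavior within 10 s. Reported as number protected over number tested.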

The test system of data set [4] is Mus musculus. Put plainly: Anticonvulsant activity in ip dosed CD1 albino mouse assessed as time to peak effect. The class given is functional. The gist of the method: (§3)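 Quantitation in male CD-1 mice dosed ip at the previously estimated time of peak effect. Seizures were induced by MES or by sc pentylenetetrazole 85 mg/kg; rotarod at 10 rpm assessed motor impairment. Groups of six, at least three doses giving 10-90% effect.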

A short description of data set [5]: Neurotoxicity in ip dosed CD1 albino mouse assessed as acute motor impairment by rotarod test. The class given is toxicity, organism-based. As to conditions: in vivo. The gist of the method:
as §3

For data set [6], the species on record is Mus musculus. Kind of data set: Protection index, ratio of TD50 for CD1 albino mouse to ED50 for protection against maximal electroshock-induced seizures in CD1 albino mouse. The gist of the method:
as §3

Data set [7] concerns Mus musculus. Kind of data set: Antinociceptive activity in CD1 albino mouse assessed as reduction of formalin-induced licking response in neurogenic phase at 87.36 mg/kg, ip preincubated for 1 hr measured after 5 mins. The class given is functional, organism-based.
Data set [8] deals with Mus musculus. Put plainly: Antinociceptive activity in CD1 albino mouse assessed as reduction of formalin-induced licking response in inflammatory phase at 87.36 mg/kg, ip preincubated for 1 hr measured after 15 to 20 mins. The data set is classed as functional. More on the design: scale not given: the % may be the effect or the level left.
For data set [9], the system named is Mus musculus. Kind of data set: Antinociceptive activity in CD1 albino mouse assessed as reduction of formalin-induced licking response in inflammatory phase at 87.36 mg/kg, ip preincubated for 1 hr measured after 25 to 30 mins. The class given is functional. More on the design: scale not given: the % may be the effect or the level left.
Data set [10] concerns Mus musculus. Put plainly: Local anesthetic activity in CD1 albino mouse assessed prolongation of time reaction at 2 % concentration after 20 secs by tail immersion test relative to vehicle control. The data set is classed as functional. The gist of the method:
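Compound at 1 or 2% in 0.5% methylcellulose, injected sc (0.2 ml) about 1 cm from the tail root of male CD-1 mice. After 15 min, the distal 3 cm of the tail was immersed in 50 ± 0.5 °C water and withdrawal time measured, cut off at 20 s. n=8; mean ± SEM; % prolongation relative to vehicle.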

The next data set is filed under the species Rattus norvegicus. Kind of data set: Displacement of [3H]BTX from voltage-sensitive Na+ channel site 2 in rat cerebral cortex synaptoneurosomes at 100 uM after 60 mins by liquid scintillation spectroscopic analysis. The data set is classed as tissue-based. The gist of the method:
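Cerebral cortex synaptoneurosomes from rat, tested at 100 µM for inhibition of specific [3H]BTX binding to the voltage-sensitive Na+ channel site 2. Reported as % inhibition of control specific binding; run commercially.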
In general terms: Loss of bound radioactivity is the signal in a displacement assay; it reports binding, not function.

For data set [11], the system named is Mus musculus. Put plainly: Anticonvulsant activity in CD1 mouse assessed as protection against 32 mA-current- for 3 secs induced seizure at 100 mg/kg, ip after 1 hrs by 6Hz psychomotor seizure test. The class given is functional. The gist of the method: as §2
The subject of data set [12] is Mus musculus. Kind of data set: Anticonvulsant activity in ip dosed CD1 albino mouse assessed as protection against maximal electroshock-induced seizures. The data set is classed as functional. A general note: The maximal electroshock test induces tonic seizures with an electrical stimulus.
Data set [13] deals with Mus musculus. Kind of data set: Anticonvulsant activity in CD1 albino mouse assessed as protection against maximal electroshock-induced seizures at 100 to 300 mg/kg, ip after 0.5 hrs. The class given is functional. Conditions: read-out: MED.
The subject of data set [14] is Mus musculus. Put plainly: Anticonvulsant activity in CD1 albino mouse assessed as protection against maximal electroshock-induced seizures at 100 to 300 mg/kg, ip after 4 hrs. The class given is functional. Conditions: read-out: MED.
In data set [15] the test system is Mus musculus. Put plainly: Anticonvulsant activity in CD1 albino mouse assessed as protection against subcutaneous pentylenetetrazole-induced seizures at 300 mg/kg, ip after 0.5 hrs. The data set is classed as functional, organism-based. The gist of the method:
(§4)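 Male CD-1 mice (16-26 g), compounds ip in 0.5% methylcellulose/water at 30, 100 or 300 mg/kg, 3-4 per group. At 0.5 or 4 h, pentylenetetrazole 85 mg/kg was injected sc. Protection was absence of clonic convulsions (at least 5 s) over a 30 min observation. Minimum active dose recorded.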

Data set [16] relates to Mus musculus. Put plainly: Anticonvulsant activity in CD1 albino mouse assessed as protection against subcutaneous pentylenetetrazole-induced seizures at 300 mg/kg, ip after 4 hrs. The class given is functional, organism-based. The gist of the method:
as §4

Data set [17] concerns Mus musculus. Kind of data set: Neurotoxicity in CD1 albino mouse assessed as acute motor impairment at 100 to 300 mg/kg, ip after 0.5 hrs by rotarod test. The data set is classed as toxicity, organism-based. Conditions: in vivo. The gist of the method: as §1
Data set [18] concerns Mus musculus. Kind of data set: Anticonvulsant activity in ip dosed CD1 albino mouse assessed as protection against 32 mA-current- for 3 secs induced seizure by 6Hz psychomotor seizure test. The class given is functional. The gist of the method: (§5)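 6-Hz corneal stimulation at 32 mA (6 Hz, 3 s) in male CD-1 mice dosed ip. Groups of six received several doses until at least three points fell between 10 and 90% protection. […] PI = TD50/ED50 (rotarod).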

The species named for data set [19] is Mus musculus. Kind of data set: Protection index, ratio of TD50 for CD1 albino mouse to ED50 for protection against 32 mA-current- for 3 secs induced seizure in CD1 albino mouse by 6Hz psychomotor seizure test. The gist of the method: as §5
Data set [20] deals with Mus musculus. Kind of data set: Antinociceptive activity in CD1 albino mouse assessed as reduction of formalin-induced licking response in neurogenic phase at 70.08 mg/kg, ip preincubated for 30 mins measured after 5 mins. More on the design: scale not given: the % may be the effect or the level left. The class given is functional.
Data set [21] deals with Mus musculus. Kind of data set: Antinociceptive activity in CD1 albino mouse assessed as reduction of formalin-induced licking response in inflammatory phase at 70.08 mg/kg, ip preincubated for 30 mins measured after 15 to 20 mins. The class given is functional. More on the design: scale not given: the % may be the effect or the level left.
Data set [22] has as its system Mus musculus. Kind of data set: Antinociceptive activity in CD1 albino mouse assessed as reduction of formalin-induced licking response in inflammatory phase at 70.08 mg/kg, ip preincubated for 30 mins measured after 25 to 30 mins. Further details: scale not given: the % may be the effect or the level left. The data set is classed as functional.
In data set [23] the test system is Mus musculus. Kind of data set: Anticonvulsant activity in ip dosed CD1 albino mouse assessed as time to peak effect by 6Hz psychomotor seizure test. The class given is functional. The gist of the method:
as §5

The source made the active and inactive calls. The calls are words filed in the database; no cut-off is given here. A value given as a limit tells only on which side of the number the result lay.

Turning to `CC1CC(=O)N(CC(=O)N2CCN(c3ccc(F)cc3)CC2)C1=O` (stereo not given), the Activity result with Mus musculus [1] is reported as “Non-toxic”; with Mus musculus [2], “Non-toxic”; in the data set with Mus musculus [3] it was 75%; with Mus musculus [8] it was 95%; in the data set on Mus musculus [9], 98%; with Mus musculus [10], 12%. Moreover, the Activity with Mus musculus [11] is recorded as 75%. The Time in the data set on Mus musculus [4] was determined as 1 h. For the same compound, the TD50 in [5] was above 300 mg/kg. Besides, the “Ratio TD50/ED50” value in the data set filed under Mus musculus [6] is reported as above 3.43. Further, the result with Mus musculus [7], in the data set on Mus musculus [15] and in the data set with Mus musculus [16] was inactive. The same compound displayed an inhibition in the data set listed under Rattus norvegicus of 36.6%. In the data set on Mus musculus [12], the ED50 was found to be 87.4 mg/kg. Moreover, the minimal effective dose in the data set on Mus musculus [13] was 300 mg/kg; in the data set on Mus musculus [14], 100 mg/kg.
Consider `CCC1(C)CC(=O)N(CC(=O)N2CCN(c3cccc(C(F)(F)F)c3)CC2)C1=O` (stereo not given), for which, in the data set on Mus musculus [17], the MTC turned out to be 300 mg/kg. In addition, the Activity entry is on record as “Non-toxic” in the data set on Mus musculus [2]; 40% in the data set with Mus musculus [20]; 100% in the data set on Mus musculus [21]; 99% in the data set with Mus musculus [22]; 46% in the data set on Mus musculus [10]. The Time in the data set on Mus musculus [4] and in the data set with Mus musculus [23] was 0.5 h in each case. The TD50 in [5] was 285 mg/kg. Further, the results for the “Ratio TD50/ED50” value in the data set filed under Mus musculus [6] and in the data set listed under Mus musculus [19] were 4.06 and 3.15, respectively. Besides, the ED50 in the data set on Mus musculus [18] was 90.3 mg/kg; with Mus musculus [12], 70.1 mg/kg. Also, in the data set filed under Rattus norvegicus, the inhibition amounted to 63.5%. For the same compound, the minimal effective dose with Mus musculus [13] and in the data set with Mus musculus [14] was 100 mg/kg throughout. Besides, the result in the data set with Mus musculus [15] and in the data set on Mus musculus [16] was inactive.

For orientation: TD50 means the dose at which the toxic effect under study appears in half of the subjects. Broadly, the inhibition is the relative decrease from the control value, in per cent. Usually ED50 stands for the midpoint of the dose-response relation.

For the origin of these results see ChEMBL document CHEMBL3774376, “Synthesis, and anticonvulsant activity of new amides derived from 3-methyl- or 3-ethyl-3-methyl-2,5-dioxo-pyrrolidin-1-yl-acetic acids” (Bioorg Med Chem, 2016).
